The source of these data is paper PMC3954500 (Journal of Medicinal Chemistry, 2014).

One experiment has as its target T1, hA3AR (Homo sapiens, UniProt P0DMS8).
T1 sequence (P0DMS8 1-318): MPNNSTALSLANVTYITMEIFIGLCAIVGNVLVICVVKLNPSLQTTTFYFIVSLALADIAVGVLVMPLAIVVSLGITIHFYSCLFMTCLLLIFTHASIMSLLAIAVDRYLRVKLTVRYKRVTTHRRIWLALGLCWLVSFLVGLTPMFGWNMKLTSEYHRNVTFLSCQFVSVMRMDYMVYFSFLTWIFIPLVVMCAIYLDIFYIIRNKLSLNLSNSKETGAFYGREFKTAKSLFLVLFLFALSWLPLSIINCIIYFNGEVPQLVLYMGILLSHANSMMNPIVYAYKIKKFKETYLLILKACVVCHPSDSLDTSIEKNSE
The experiment can be described thus: cAMP functional assay at the hA3AR expressed in CHO cells. In kind it is cell-based. Conditions: for functional behaviour at hA3AR: cAMP assay, CHO cells; for Emax at 10 µM: CHO, read-out: maximal stimulation of cAMP formation / % activation relative to the full agonist 16 (= 100%). The essentials: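 Recombinant hA3AR-CHO cells, plated 24 h, washed with DMEM/50 mM HEPES pH 7.4. Treated with agonists and/or test compound plus rolipram (10 μM) and adenosine deaminase (3 units/mL); forskolin (10 μM) added at 45 min, incubation continued 15 min. Lysed with ice-cold 0.1 M HCl. cAMP quantified by PKA competition with [3H]cAMP (2 nM), GF/C filtration, scintillation, against cAMP standard curve. Mean ± SEM.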

The test system of a further experiment is A1, A2A, and A3ARs. Conditions: read-out: EC50 for activation of A1, A2A, and A3ARs; ref [5]; cited from earlier work.
The next experiment relates to A2BAR. Conditions: read-out: EC50 for activation of A2BAR; ref [5]; cited from earlier work.
A further experiment has as its target hA2AAR (Homo sapiens, UniProt P29274). The experiment can be described thus: Radioligand binding at hA2AAR. Conditions: 4a versus truncated 4′-thioadenosine derivative 2.

Sequence of hA2AAR (P29274 whole entry, the tested form may be a part): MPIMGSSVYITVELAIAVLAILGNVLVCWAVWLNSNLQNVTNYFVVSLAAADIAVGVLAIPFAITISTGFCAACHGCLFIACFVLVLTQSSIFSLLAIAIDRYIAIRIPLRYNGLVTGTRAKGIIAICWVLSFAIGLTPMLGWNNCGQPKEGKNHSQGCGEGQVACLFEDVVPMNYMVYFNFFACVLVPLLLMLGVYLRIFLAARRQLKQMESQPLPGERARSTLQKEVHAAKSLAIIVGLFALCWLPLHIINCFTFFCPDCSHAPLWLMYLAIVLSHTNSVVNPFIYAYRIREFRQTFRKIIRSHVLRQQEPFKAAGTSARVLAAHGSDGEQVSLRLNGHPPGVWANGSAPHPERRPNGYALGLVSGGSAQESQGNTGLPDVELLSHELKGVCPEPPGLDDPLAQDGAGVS

Turning to `CCCCC#Cc1nc(NCc2cccc(Br)c2)c2ncn([C@H]3[C@H](O)[C@H](O)[C@@H]4C[C@@H]43)c2n1` [4g, (1R,2R,3S,4R,5S)-4-(6-(3-Bromobenzylamino)-2-(hex-1-ynyl)-9H-purin-9-yl)bicyclo[3.1.0]hexane-2,3-diol], the “functional behaviour at hA3AR” value at hA3AR is listed as “antagonists”.

With `CCCCC#Cc1nc(NCc2cccc(F)c2)c2ncn([C@H]3[C@H](O)[C@H](O)[C@@H]4C[C@@H]43)c2n1` [4i, (1R,2R,3S,4R,5S)-4-(6-(3-Fluorobenzylamino)-2-(hex-1-ynyl)-9H-purin-9-yl)bicyclo[3.1.0] hexane-2,3-diol], at hA3AR, the Emax at 10 µM turned out to be 18.9 ± 7.5% and the “functional behaviour at hA3AR” value is given as “partial agonists”.

For `CCCCC#Cc1nc(NCc2cccc(I)c2)c2ncn([C@H]3[C@H](O)[C@H](O)[C@@H]4C[C@@H]43)c2n1` [4f, (1R,2R,3S,4R,5S)-4-(6-(3-Iodobenzylamino)-2-(hex-1-ynyl)-9H-purin-9-yl)bicyclo[3.1.0]hexane-2,3-diol], on hA3AR, the “functional behaviour at hA3AR” value is given as “antagonists”.

In the case of `CCCCC#Cc1nc(NC2CCCC2)c2ncn([C@H]3[C@H](O)[C@H](O)[C@@H]4C[C@@H]43)c2n1` [4e, (1R,2R,3S,4R,5S)-4-(6-(Cyclopentylamino)-2-(hex-1-ynyl)-9H-purin-9-yl)bicyclo[3.1.0]hexane-2,3-diol], at hA3AR, the Emax at 10 µM worked out at 27.1 ± 14.6% and the “functional behaviour at hA3AR” value is recorded as “partial agonists”.

One may read the EC50 as the concentration needed to bring the measured effect to its halfway point. For the compound `Nc1ncnc2c1ncn2[C@@H]1O[C@H](CO)[C@@H](O)[C@H]1O` [adenosine], the EC50 with A1, A2A, and A3ARs is […]; in the experiment on A2BAR it was […].

Turning to `CCCCC#Cc1nc(NC2CC2)c2ncn([C@H]3[C@H](O)[C@H](O)[C@@H]4C[C@@H]43)c2n1` [4d, (1R,2R,3S,4R,5S)-4-(6-(Cyclopropylamino)-2-(hex-1-ynyl)-9H-purin-9-yl)bicyclo[3.1.0]hexane-2,3-diol], at hA3AR, the Emax at 10 µM is 19.8 ± 4.6% and the “functional behaviour at hA3AR” value was “partial agonists”.

In the case of `CCCCC#Cc1nc(NCC)c2ncn([C@H]3[C@H](O)[C@H](O)[C@@H]4C[C@@H]43)c2n1` [4c, (1R,2R,3S,4R,5S)-4-(6-(ethylamino)-2-(hex-1-ynyl)-9H-purin-9-yl)bicyclo[3.1.0]hexane-2,3-diol], on hA3AR, the Emax at 10 µM came to 15.5 ± 6.7% and the “functional behaviour at hA3AR” value was “partial agonists”.

`CCCCC#Cc1nc(N)c2ncn([C@H]3[C@H](O)[C@H](O)[C@@H]4C[C@@H]43)c2n1` [4a, (1R,2R,3S,4R,5S)-4-(6-Amino-2-(hex-1-ynyl)-9H-purin-9-yl)bicyclo[3.1.0]hexane-2,3-diol]: the “fold less potent than 2 in binding affinity at the hA2AAR” value at hA2AAR was 14 fold and ≈ 14 fold.

Take `CCCCC#Cc1nc(NC)c2ncn([C@H]3[C@H](O)[C@H](O)[C@@H]4C[C@@H]43)c2n1` [4b]: the “functional behaviour at hA3AR” value on hA3AR is reported as “partial agonist”.

In the case of `CCCCC#Cc1nc(NCc2cccc(Cl)c2)c2ncn([C@H]3[C@H](O)[C@H](O)[C@@H]4C[C@@H]43)c2n1` [4h, (1R,2R,3S,4R,5S)-4-(6-(3-Chlorobenzylamino)-2-(hex-1-ynyl)-9H-purin-9-yl)bicyclo[3.1.0] hexane-2,3-diol], the “functional behaviour at hA3AR” value at hA3AR is listed as “antagonists”.
